Assay results collected from several papers.
Lines come from different studies, so protocols differ.

For `CC[C@H](C)[C@H](NC(=O)[C@H](CCCNC(=N)N)NC(=O)[C@H](CCCNC(=N)N)NC(=O)[C@H](CCSC)NC(=O)[C@H](CCCNC(=N)N)NC(=O)[C@H](CCCNC(=N)N)NC(=O)[C@H](CCCNC(=N)N)NC(=O)[C@H](CC(C)C)NC(=O)[C@H](CCCNC(=N)N)NC(=O)CNC(=O)[C@H](Cc1c[nH]c2ccccc12)NC(=O)[C@@H](N)CCSC)C(=O)N[C@@H](CCCCN)C(N)=O`, the IC50 was greater than 500 µM (A549; cell growth or viability, MTT; 24 h).
The IC50 of `O=c1cc(CSc2ccc(N=Cc3ccccc3[N+](=O)[O-])cc2)occ1O` is reported as 42.6 µM (ABTS scavenging, absorbance).
`N.N.[Cl][Pt][Cl]` has an inhibition of 92% (MEG-01; cell growth or viability, ATP luminescence; 10 µM, 72 h).
`CC(C)(C)c1cccc(C=Nc2ccc(SCc3cc(=O)c(O)co3)cc2)c1` gave an IC50 of 15 µM (ABTS scavenging, absorbance).
The GI50 of `N#C[Se]CCCCOc1ccc2c(-c3ccccc3)cc(=O)oc2c1` is reported as 29 µM (A549; cell growth or viability, SRB).
The inhibition of `CCOc1ccc(Nc2c3c(nc4ccccc24)CCC3)cc1` is reported as 69% (Leishmania donovani; parasite growth; 8 µM, intracellular, amastigote).
For `N.N.[Cl][Pt][Cl]`, the IC50 was 46.4 µM (A549; cell growth or viability, MTT; 48 h).
`O=c1cc(CSc2ccc(N=Cc3ccc(O)cc3)cc2)occ1O` gave an IC50 of 20.3 µM (ABTS scavenging, absorbance).
For `O=C(Nc1ccc(Cl)cc1)Nc1cccc(-c2cn(Cc3ccc(Br)cc3)nn2)c1`, the viability was 108% (A549; cell growth or viability, CCK-8; 20 µM, 72 h).
With `Cc1cc(=O)oc2cc(OCCCC[Se]C#N)ccc12` the GI50 was 0.78 µM (A549; cell growth or viability, SRB).
With `c1ccc(Oc2ccc(Nc3c4c(nc5ccccc35)CCC4)cc2)cc1` the inhibition was 91% (Leishmania donovani; parasite growth; 33.33 µM, promastigote).
`CC(C)C[C@H](NC(=O)[C@H](CCCCN)NC(=O)[C@H](Cc1c[nH]c2ccccc12)NC(=O)[C@H](CCCCN)NC(=O)[C@H](CCCCN)NC(=O)[C@H](CC(C)C)NC(=O)[C@H](Cc1ccccc1)NC(=O)[C@H](CCCCN)NC(=O)[C@H](CCC(=O)O)NC(=O)[C@H](CC(C)C)NC(=O)[C@H](CC(C)C)NC(=O)[C@H](CCCCN)NC(=O)[C@@H](N)CCCNC(=N)N)C(N)=O` has an IC50 of 76 µM (A549; cell growth or viability, MTT; 24 h).
